MrgX1 agonist: human MrgX1 receptor agonism, primary screen; Q96LB2; 310,000 compounds, 0.44% hits; AID 588627; B-score at 10 µM; MrgX1-HEK293 cells, Fluo-4 calcium fluorescence, agonist mode; stronger effect = higher value;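 active means calcium response B-score plate-corrected fluorescence ratio at least 3 library SD, with starting fluorescence B-score inside 5 SD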
Target sequence (Q96LB2 whole entry, looked up): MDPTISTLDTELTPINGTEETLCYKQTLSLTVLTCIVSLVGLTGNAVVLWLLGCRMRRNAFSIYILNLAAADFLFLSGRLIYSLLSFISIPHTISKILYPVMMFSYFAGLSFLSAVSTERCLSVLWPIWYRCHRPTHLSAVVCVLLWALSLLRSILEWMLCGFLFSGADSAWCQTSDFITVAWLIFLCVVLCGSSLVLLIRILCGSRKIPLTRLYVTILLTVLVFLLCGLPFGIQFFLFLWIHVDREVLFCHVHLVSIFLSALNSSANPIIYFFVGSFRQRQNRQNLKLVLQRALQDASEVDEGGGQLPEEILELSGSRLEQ
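Material: MrgX1-expressing HEK293 cells; input: 15,000 cells per well; doses: test compound given as first of three sequential additions; schedule: overnight plating before 1 h dye loading; technique: Fluo-4 NW calcium-flux fluorescence, kinetic read; evaluation: baseline-normalised fluorescence change ratio, B-scored; control set: plate-wise positive and negative controls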
MrgX1 antagonist: antagonists of human MrgX1 receptor. MRGX1-HEK293 calcium flux, Fluo-4, BAM8-22 antagonism; stronger effect = lower value. B-score at 10 µM. 310,000 compounds, 1.3% hits;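 active means calcium-response B-score plate-corrected more than 3 library SD below zero, starting fluorescence within 5 deviations, no agonist response on first addition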;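 further: peak minus trough fluorescence over baseline after final BAM8-22 challenge near maximal dose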
RGS4 inh: human RGS4 inhibition. B-score at 10 µM. HEK293 M3R/RGS4 inducible, Fluo-4 calcium flux; stronger effect = higher value; triggered by carbachol at its EC20. 310,000 compounds, 0.45% hits. P49798;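 active means B-score, a plate-corrected calcium signal, over three deviations above library mean, with baseline fluorescence within five deviations of library mean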;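 further: RGS4 expression induced by doxycycline in cells with stable M3 receptor; B-score is computed from the integrated fluorescence ratio over baseline after carbachol; higher B-score means a larger calcium signal and so more RGS4 inhibition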
Target sequence (P49798 whole entry, looked up): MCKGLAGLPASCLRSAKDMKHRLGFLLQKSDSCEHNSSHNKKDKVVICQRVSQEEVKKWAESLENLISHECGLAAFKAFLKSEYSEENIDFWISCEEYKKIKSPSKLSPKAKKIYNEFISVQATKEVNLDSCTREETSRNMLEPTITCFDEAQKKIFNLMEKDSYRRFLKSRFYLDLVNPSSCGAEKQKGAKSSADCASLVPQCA
MrgX1 allo act: human MrgX1 positive allosteric modulation, primary screen. MrgX1-HEK293, Fluo-4 calcium flux, FDSS; stronger effect = higher value. B-score at 10 µM. 310,000 compounds, 0.63% hits. AID 588675;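 active means plate-corrected calcium response at least 3 library SD above typical, normal starting fluorescence, not activating the receptor alone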;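 further: compound read alongside a low EC10 to EC30 dose of BAM8-22 agonist; peak minus trough fluorescence over baseline measured at the second addition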
RGS4 pot: RGS4 potentiation or activation | HEK293 M3R/inducible RGS4, carbachol calcium flux Fluo4; stronger effect = lower value | B-score at 10 µM | 310,000 compounds, 0.92% hits | AID 463111;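 active means B-score of the integrated calcium signal more than 4 SD below the library mean, with starting fluorescence not abnormally high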;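 further: negative B-score means reduced calcium response which marks RGS4 activation or potentiation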
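test system = HEK293 cells with stable M3R and inducible RGS4 | schedule = recording 10 s baseline at 1 Hz, 100 s post-agonist | technique = Fluo4-AM (2 µM) calcium-flux fluorescence, kinetic read | measure = Agonist-evoked peak-minus-minimum fluorescence over baseline, integrated ratio, B score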
KCC2 mod: modulates chloride dependent transport by human KCC2; Q9H2X9; KCC2 cells, thallium flux FluoZin-2 fluorescence; B-score of Tl+ flux slope (higher = more flux/activation; lower = inhibition) at 10 µM; 190,000 compounds, 2.2% hits;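 active means thallium flux slope and its plate-corrected score both differing from the plate sample mean at a set confidence after two filtering rounds, in either direction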;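 further: slope of fluorescence scaled to starting intensity during 10 to 20 s after thallium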
KCC2 sec1: confirmation of human KCC2 transport modulators; normalised thallium flux (F/F0 slope) at 10 µM; shares compounds with KCC2 mod; HEK293-KCC2, thallium flux, FluoZin2 fluorescence; stronger effect = higher value; 3,700 compounds, 15% hits;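 active means thallium flux slope above the same plate's solvent-only control mean plus 3 SD; inconclusive means the two replicate wells disagree; inactive means no significant difference from solvent-only control wells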
KCC2 bumet counter: thallium flux despite bumetanide block in KCC2 cells, secondary assay 3. normalized thallium flux at 10 µM. shares compounds with KCC2 mod. 3,700 compounds, 49% hits. AID 1714. HEK293-KCC2 + bumetanide/ouabain, thallium flux FluoZin2; stronger effect = higher value;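 active means thallium entry rate above the same plate's blocked-transporter control wells by more than 3 SD; inconclusive means the two repeat wells disagree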;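 further: raw slope of fluorescence over initial fluorescence between 10 and 20 s after thallium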
KCC2 secondary2: KCC2 (human) modulation, second secondary assay. HEK293-KCC2, thallium flux FluoZin2 fluorescence; actives lie on both sides; F/F0 rise rate, 10–20 s post-thallium. normalized thallium flux at 10 µM. 3,700 compounds, 23% hits. AID 1715. shares compounds with KCC2 mod;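 active means thallium flux slope more than 3 SD above or below the plate's solvent-only control mean, mostly below; inconclusive means the two repeat wells disagreed; inactive means no significant shift from solvent-only controls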;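 further: raw slope with 0.1% DMSO as baseline and bumetanide as block control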
HEK counter1: counter-screen for KCC2 modulators: effect in parental HEK293 cells. shares compounds with KCC2 mod. thallium flux FluoZin2, ouabain; baseline-ratio fluorescence slope, 10–20 s after thallium. thallium flux rate (normalised fluorescence) at 10 µM. 3,700 compounds, 46% hits;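 active means thallium flux rate significantly above the same plate's solvent-only control wells, beyond their mean plus 3 SD; inconclusive means the two replicate wells gave conflicting results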
KCC2 retest ouab: KCC2 (human) modulation, ouabain retest; HEK293-KCC2, thallium flux FluoZin2 fluorescence; bidirectional: low = inhibitor, high = activator; raw Tl+ flux slope (below DMSO = inhibition, above = activation) at 10 µM; 3,700 compounds, 48% hits; shares compounds with KCC2 mod;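 active means thallium flux slope beyond 3 SD from same-plate DMSO control mean in most replicates, usually higher, sometimes lower; inconclusive means repeat tests gave conflicting results; inactive means no significant difference from controls in most replicates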;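 further: slope of initial-normalized fluorescence between seconds 10 and 20 after thallium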
HEK counter2: counter-screen for KCC2 modulators: effect in parental HEK293 cells. shares compounds with KCC2 mod. thallium flux FluoZin-2 fluorescence slope. thallium flux slope at 10 µM. 3,700 compounds, 33% hits. AID 1718;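 active means thallium flux slope above the same plate's solvent-control mean plus 3 SD in both duplicate wells; inconclusive means duplicate wells that disagreed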;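 further: run without ouabain in cells lacking the KCC2 cotransporter; slope of fluorescence scaled to its starting value between 10 and 20 s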
The depositor's hits bear a star; i = inactive; ? = inconclusive; / = not tested or not shown. A selection: hits, their analogues and other compounds. The true share with any hit is near 4.7%.

SMILES	MrgX1 agonist	MrgX1 antagonist	RGS4 inh	MrgX1 allo act	RGS4 pot	KCC2 mod	KCC2 sec1	KCC2 bumet counter	KCC2 secondary2	HEK counter1	KCC2 retest ouab	HEK counter2
CC12CCCCN1CCCc1c2[nH]c2ccccc12 (configuration not stated)	i	i	i	i	i	8.24*	?	0.0044	0.0293	0.00766	?	0.0106
CCCn1nnc(NCc2ccc(OCc3cccs3)c(OC)c2)n1	i	i	i	i	i	-2.94*	0.00693	0.00464	0.0281	0.00728	?	0.0105
COc1ccc2nc(N=Nc3c(O)ccc4ccccc34)sc2c1	/	/	i	/	i	13.5*	0.0131*	0.0503*	0.0358	0.0249*	0.0336*	0.0157*
CCC1CCCCN1C(=S)NC(=O)c1cccs1 (configuration not stated)	/	/	i	/	i	62.7*	0.0363*	0.103*	0.0857*	0.0882*	0.0877*	0.0872*
Cc1ccc(NC(=O)c2cc(S(=O)(=O)N3CCOCC3)cn2C)cc1F	i	i	i	i	i	/	/	/	/	/	/	/
C=CCC(=O)N1CCCC(CO)(Cc2ccc(F)cc2F)C1 (configuration not stated)	i	i	i	i	i	/	/	/	/	/	/	/
Cc1ccc(-n2c(C)cc(-c3csc(N)n3)c2C)cc1	i	i	i	i	i	-3.19*	0.0086	0.00625	0.0355	?	0.0194	0.0116
O=C(NC1CC2CCC(C1)N2Cc1nnnn1Cc1ccco1)NC12CC3CC(CC(C3)C1)C2 (configuration not stated)	i	i	i	i	i	-0.101	/	/	/	/	/	/
CC(C)c1ccc(NC2CCCN(C(=O)c3ccc(N4CCOCC4)cc3)C2)cc1 (configuration not stated)	i	i	i	i	i	/	/	/	/	/	/	/
CC(C)CNC(=O)c1ccc2c(c1)C(=O)N(Cc1ccco1)C2=O	i	i	i	i	i	/	/	/	/	/	/	/
CCOC(=O)N1CCN(C(=S)NC(=O)C23CC4CC(CC(C4)C2)C3)CC1	i	i	i	i	i	5.91*	0.0104	0.0297*	0.0369	0.0118*	?	0.0111
O=C(O)c1ccc(NC(=S)NC(=O)c2cccnc2)cc1	i	i	i	i	i	/	/	/	/	/	/	/
CC(NC(=O)CCc1nnc(-c2ccc(-c3ccccc3)cc2)o1)c1nccs1 (configuration not stated)	i	i	i	i	i	-4.11*	0.0152	0.00462	0.0241*	0.00707	0.0145	0.00984
COCCNC(=O)C1CC(=O)N(C2CCCCC2)C1 (configuration not stated)	i	i	i	i	i	/	/	/	/	/	/	/
CC(C)(C)c1ccc(-c2n[nH]c(=S)n2/N=C/c2ccncc2)cc1	i	i	i	i	i	5.58*	0.0107	0.018*	0.0324	0.0127*	?	0.0112
CCCCCC(=O)Cc1cc(O)cc2c1C(=O)Oc1cc(O)c(C(=O)O)c(CCCCC)c1O2	i	i	i	i	i	-1.56*	?	0.00459	0.0255*	0.00797	?	0.0106
Cc1csc(NC(=O)CSc2nc(=O)n(CCN(C)C)c3c2CCCC3)n1	i	i	i	i	i	/	/	/	/	/	/	/
O=C1c2cccc3c([N+](=O)[O-])ccc(c23)C(=O)N1Cc1cccnc1	/	/	i	/	i	-5.01*	0.00411*	?	0.0263*	0.00579*	0.0138*	0.00842*
C/C(N)=C(/C#N)C(=O)CSc1nc2ccccc2c(=O)n1Cc1ccc(C)cc1	i	i	i	i	i	21.7*	0.00795	0.0213*	0.0316	0.025*	0.0289*	0.0156*
COCCn1c(=S)[nH]c2ccccc21	i	i	i	i	i	0.89	/	/	/	/	/	/
CCN(CC)C(=S)NC(=O)C12CC3CC(CC(C3)C1)C2	i	i	i	i	i	20.1*	0.00585	0.0549*	0.042*	0.0284*	0.0428*	0.0337*
CCC(C)NC(=O)COc1ccccc1[N+](=O)[O-] (configuration not stated)	i	i	i	i	i	-0.727	/	/	/	/	/	/
COc1ccc(-c2noc(N3CCC(C(=O)Nc4cc(OC)c(OC)c(OC)c4)CC3)n2)cc1	i	i	i	i	i	/	/	/	/	/	/	/
CC1CCCN(C(=O)COC(=O)Cc2c(F)cccc2Cl)C1 (configuration not stated)	i	i	i	i	i	/	/	/	/	/	/	/
CCN(Cc1ccncc1)C(=O)C1CCC(=O)N(Cc2ccc(Cl)cc2)C1 (configuration not stated)	i	i	i	i	i	/	/	/	/	/	/	/
SMILES	MrgX1 agonist	MrgX1 antagonist	RGS4 inh	MrgX1 allo act	RGS4 pot	KCC2 mod	KCC2 sec1	KCC2 bumet counter	KCC2 secondary2	HEK counter1	KCC2 retest ouab	HEK counter2
O=c1c2cc(N3CCOCC3)ccc2[nH]c(=S)n1Cc1ccc(Cl)cc1	i	i	i	i	i	2.35	/	/	/	/	/	/
Cc1ccc(Cn2c(SC(C)C(N)=O)nc3ccccc3c2=O)cc1 (configuration not stated)	i	i	i	i	i	8.63*	0.00612	0.0221*	0.0362	0.0151*	0.0301*	0.018*
CCOc1ccc(NC(=O)Cc2ccc(S(=O)(=O)N3CCOCC3)s2)cc1OCC	i	i	i	i	i	/	/	/	/	/	/	/
O=C(COc1ccc(S(=O)(=O)N2CCOCC2)cc1Cl)NCc1ccccn1	i	i	i	i	i	/	/	/	/	/	/	/
COc1ccc(OC)c(NC(=O)C(=O)NNC(=O)c2cccs2)c1	i	i	i	i	i	9.87*	0.0149*	0.0631*	0.0336	0.0221*	0.0398*	0.0149*
O=C(c1ccc(COc2ccccc2Br)o1)N1CCCCCC1	i	i	i	i	i	/	0.00553	0.0033*	?	0.00626*	0.0161*	?
